# Assay results of several laboratories.
# Compare with care: the assays were run in different laboratories.
# MMP8: Neutrophil collagenase (MMP8, Homo sapiens, UniProt P22894)
# CA2: Carbonic anhydrase 2 (CA2, Homo sapiens, UniProt P00918)
# PDE2A: cGMP-dependent 3',5'-cyclic phosphodiesterase (PDE2A, Homo sapiens, UniProt O00408)
Compound,target,assay,conditions,inhibition [%]
CCOC(=O)c1ccc(OC(=O)CCCCCNC(=N)N)cc1,MMP8,"enzyme activity, inhibitor",10 µM,7
CCN(CC)CCCC[C@H](NC(=O)[C@H](CC(C)C)NC(=O)[C@H](C)NC(=O)[C@H](Cc1ccccc1)NC(=O)c1ccc(C(C)(C)C)cc1)C(=O)N[C@@H](CO)C(=O)OC,"Delta-type opioid receptor (OPRD1, Homo sapiens, UniProt P41143)","ligand displacement, radioligand",10 µM,29
COc1ccc(S(=O)(=O)N(CC(=O)NO)CC(C)C)cc1,MMP8,"enzyme activity, inhibitor",10 nM,5
C#Cc1n[nH]c2c(-c3cn([C@@H](C)c4ccccn4)c(=O)[nH]c3=O)cc(F)cc12,"cAMP-dependent protein kinase catalytic subunit alpha (PRKACA, Homo sapiens, UniProt P17612)","enzyme activity, inhibitor",0.1 µM,5.1
COCc1c(-c2cc3cc(C)cc(OC)c3s2)c2c(N)ncnn2c1CN1CCNC(=O)C1,CA2,"enzyme activity, inhibitor",10 µM,44
O=C(Nc1cccnn1)N1CCN([C@@H]2CCOc3cc(C(F)(F)F)ccc32)CC1,PDE2A,"enzyme activity, inhibitor",20 µM,3
Cn1cc(-c2cc(F)cc(N3CCn4c(cc5c4CCCC5)C3=O)c2CO)cc(Nc2ccc(N3CCN(C4COC4)CC3)cn2)c1=O,"G protein-coupled receptor kinase 3 (GRK3, Homo sapiens, UniProt P35626)","enzyme activity, inhibitor",0.1 µM,0
COc1cc(Nc2ncc(F)c(Nc3ccc4c(n3)NC(=O)C(C)(C)O4)n2)cc(OC)c1OC,"Receptor-interacting serine/threonine-protein kinase 4 (RIPK4, Homo sapiens, UniProt P57078)",binding,10 µM,96
Cn1cc(-c2cccc(N3CCc4c(sc5c4CC(C)(C)C5)C3=O)c2CO)cc(Nc2ccncn2)c1=O,"Dual specificity mitogen-activated protein kinase kinase 6 (MAP2K6, Homo sapiens, UniProt P52564)","enzyme activity, inhibitor",1 µM,11
N=C(N)c1ccc2cc(OC(=O)c3ccc(N=C(N)N)cc3)ccc2c1,MMP8,"enzyme activity, inhibitor",10 µM,0
CC(C)=CCC[C@]1(C)C=Cc2c(O)c3c(c(CC=C(C)C)c2O1)O[C@]12C(=C[C@@H]4C[C@H]1C(C)(C)O[C@@]2(C/C=C(/C)C(=O)O)C4=O)C3=O,"N-lysine methyltransferase KMT5A (KMT5A, Homo sapiens, UniProt Q9NQR1)",cell-free assay,10 µM,18
CN(CCN1CCC(OC(=O)Nc2ccccc2-c2ccccc2)CC1)C(=O)c1ccc(CN2CCC(C(N)=O)CC2)cc1,PDE2A,"enzyme activity, inhibitor",1 µM,1
Clc1ccc2c(C3CCN(CCc4c[nH]c5ccccc45)CC3)c[nH]c2c1,"Androgen receptor (AR, Homo sapiens, UniProt P10275)","ligand displacement, radioligand",10 µM,25
Cc1ncc(C)n2nc(/C=C/c3nc(N4CCCC4)cc(N4CCOCC4)n3)nc12,PDE2A,"enzyme activity, inhibitor",10 µM,38
C[C@H](C(=O)N[C@H]1COc2ccccc2[C@@H]1S(C)(=O)=O)c1ccc(F)cc1,CA2,"enzyme activity, inhibitor",10 µM,8
